Test results reported in ChEMBL document CHEMBL3751814, “6-Methylpurine derived sugar modified nucleosides: Synthesis and in vivo antitumor activity in D54 tumor expressing M64V-Escherichia coli purine nucleoside phosphorylase” (Eur J Med Chem, 2016).
The source made the active and inactive calls. The rule behind the calls is not given here.

What was measured:
[1] = tested on: D54MG; test: Antitumor activity against human D54MG cells expressing Escherichia coli PNP M64V mutant xenografted in nude mouse assessed as inhibition of tumor growth at 10 and 20 mg/kg, administered via peritoneal cavity 5 times a day (every 2 hrs) for 3 consecutive days measured on day 17 to 19 after tumor implantation; type: functional, organism-based
Outline: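 Xenograft: parental and M64V-PNP-transduced D54MG human glioma cells mixed so 10% express M64V; 2 x 10⁷ total cells injected sc into flanks of nu/nu nude mice. At ~300 mg tumors (day 17), ip dosing 5 times daily (every 2 h) for 3 consecutive days at 5, 10 or 20 mg/kg; 6 mice/group. Tumors measured with calipers twice weekly; weight = length x width²/2; mean and SEM.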

[2] = Terminal half life of compound in mouse at 100 mg/kg, ip by reverse phase HPLC analysis; type: ADME, organism-based; conditions: in vivo, read-out: beta t1/2
[3] = biological target: T1, Purine nucleoside phosphorylase (Homo sapiens, UniProt P00491); test: Prodrug activation assessed as recombinant human PNP-mediated compound cleavage at 100 uM by reverse phase HPLC analysis
T1 sequence (P00491 whole entry): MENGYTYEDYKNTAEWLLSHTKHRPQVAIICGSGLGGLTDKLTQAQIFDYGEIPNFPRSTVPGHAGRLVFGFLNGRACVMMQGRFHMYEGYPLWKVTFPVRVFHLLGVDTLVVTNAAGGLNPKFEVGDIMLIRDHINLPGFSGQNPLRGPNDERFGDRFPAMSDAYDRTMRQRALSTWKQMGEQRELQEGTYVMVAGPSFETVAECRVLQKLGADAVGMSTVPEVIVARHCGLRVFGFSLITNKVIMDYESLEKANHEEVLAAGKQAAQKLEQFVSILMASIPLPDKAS
Outline: (§1)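 Cleavage assay: 100 µM substrate in 50 mM potassium phosphate pH 7.4, with enzyme amount adjusted for a linear rate, at 25°C; aliquots at 0, 0.25, 0.5, 1, 2 h, stopped by boiling, filtered. Reverse-phase C-18 HPLC, 50 mM ammonium dihydrogen phosphate pH 4.5 with 1.25–5% acetonitrile, 254 nm detection. Specific activity = nmol product/mg protein/time. Detection limit 1 nmol/mg/hr; mean of at least two experiments.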

[4] = biological target: T2, S-methyl-5'-thioadenosine phosphorylase (Homo sapiens, UniProt Q13126); test: Prodrug activation assessed as recombinant human MTAP-mediated compound cleavage at 100 uM by reverse phase HPLC analysis; outline: as §1
T2 sequence (Q13126 whole entry): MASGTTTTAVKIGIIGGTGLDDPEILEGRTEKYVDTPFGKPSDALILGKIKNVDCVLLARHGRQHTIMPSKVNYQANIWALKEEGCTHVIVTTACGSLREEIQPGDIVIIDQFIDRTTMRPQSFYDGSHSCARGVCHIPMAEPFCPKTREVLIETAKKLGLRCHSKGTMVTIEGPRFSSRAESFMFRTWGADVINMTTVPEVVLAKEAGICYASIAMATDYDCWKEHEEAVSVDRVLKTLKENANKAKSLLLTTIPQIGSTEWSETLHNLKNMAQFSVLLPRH

[5] = Prodrug activation assessed as recombinant Escherichia coli PNP-mediated compound cleavage at 100 uM by reverse phase HPLC analysis
Outline: as §1, with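 “filtered.” for “filtered. Reverse-phase C-18 HPLC, 50 mM ammonium dihydrogen phosphate pH 4.5 with 1.25–5% acetonitrile, 254 nm detection.”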

[6] = Prodrug activation assessed as recombinant Escherichia coli PNP M64V mutant-mediated compound cleavage at 100 uM by reverse phase HPLC analysis
[7] = Prodrug activation assessed as recombinant Trichomonas vaginalis PNP-mediated compound cleavage at 100 uM by reverse phase HPLC analysis; outline: as §1
[8] = biological target: Purine nucleoside phosphorylase (Sulfolobus solfataricus (strain ATCC 35092 / DSM 1617 / JCM 11322 /P2), UniProt P50389); test: Prodrug activation assessed as recombinant Sulfolobus solfataricus MTAP-mediated compound cleavage at 100 uM by reverse phase HPLC analysis; conditions: saccharolobus solfataricus; outline: as §1
[9] = biological target: 5'-methylthioadenosine/S-adenosylhomocysteine nucleosidase (Escherichia coli O157:H7, UniProt P0AF14); test: Prodrug activation assessed as recombinant Escherichia coli SAH/MTA hydrolase-mediated compound cleavage at 100 uM by reverse phase HPLC analysis
Outline: (§2)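 Reactions held 50 mM potassium phosphate (pH 7.4) and 100 µM substrate at 25°C. Enzyme was titrated to keep cleavage linear: native F. tularensis PNP from crude extract or recombinant E. coli SAH/MTA hydrolase. Samples were taken at 0–2 h and stopped by boiling. Base and nucleoside were resolved by C18 reverse-phase HPLC at 254 nm. Activity is nmol/mg protein/hr, the average of at least two experiments; detection limit is 1 nmol/mg/hr.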

[10] = Prodrug activation assessed as Francisella tularensis PNP-mediated compound cleavage at 100 uM by reverse phase HPLC analysis; outline: as §2
[11] = Prodrug activation in human D54MG cells expressing Escherichia coli PNP M64V mutant xenografted in nude mouse assessed as Escherichia coli PNP M64V mutant-mediated compound cleavage per mg of tumor tissue at 5-20 mg/kg administered via peritoneal cavity 5 times a day (every 2 hrs) for 3 consecutive days measured on day 17; type: organism-based; conditions: in vivo, ip
Outline: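 Tumor extracts were taken from mice bearing D54 xenografts with 10% M64V-PNP-expressing cells, removed at start of treatment (day 17). Cleavage of the prodrug substrate was reported as nmoles cleaved/mg-hr; N = 3.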

[12] = Antitumor activity against human D54MG cells expressing Escherichia coli PNP M64V mutant xenografted in mouse assessed as time for tumor growth delay at maximum tolerated dose; type: functional
Outline: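 Subcutaneous flank xenografts in nude mice (nu/nu) used a 90/10 mix of parental and M64V PNP-transduced D54MG glioma cells (2 x 10⁷ total cells). Starting on day 17, when tumors were about 300 mg, mice received ip doses of 5, 10 or 20 mg/kg five times daily (every 2 h) for 3 days, with 6 mice per group. Calipers were read twice weekly and weight was taken as length x width²/2.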

[13] = Terminal half life of compound in mouse plasma at 67 mg/kg, ip by reverse phase HPLC analysis; type: ADME, organism-based; conditions: read-out: beta t1/2
[14] = Prodrug activation in human D54MG cells expressing Escherichia coli PNP xenografted in nude mouse assessed as Escherichia coli PNP-mediated compound cleavage per mg of tumor tissue; conditions: in vivo
[15] = Antitumor activity against human D54MG cells expressing Escherichia coli PNP xenografted in mouse assessed as time for tumor growth delay at 67 mg/kg; type: functional
[16] = Antitumor activity against human D54MG cells expressing Escherichia coli PNP xenografted in nude mouse assessed as time for tumor growth delay at 33 mg/kg; type: functional

Sequence of Purine nucleoside phosphorylase (Sulfolobus solfataricus (strain ATCC 35092 / DSM 1617 / JCM 11322 /P2), UniProt P50389) (P50389 whole entry): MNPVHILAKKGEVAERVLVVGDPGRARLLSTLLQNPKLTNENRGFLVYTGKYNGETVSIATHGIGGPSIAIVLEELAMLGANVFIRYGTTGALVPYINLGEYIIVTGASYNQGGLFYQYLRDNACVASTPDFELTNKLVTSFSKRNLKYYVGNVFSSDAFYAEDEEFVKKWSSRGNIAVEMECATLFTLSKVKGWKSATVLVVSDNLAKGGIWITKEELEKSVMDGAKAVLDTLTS
Sequence of 5'-methylthioadenosine/S-adenosylhomocysteine nucleosidase (P0AF14 whole entry): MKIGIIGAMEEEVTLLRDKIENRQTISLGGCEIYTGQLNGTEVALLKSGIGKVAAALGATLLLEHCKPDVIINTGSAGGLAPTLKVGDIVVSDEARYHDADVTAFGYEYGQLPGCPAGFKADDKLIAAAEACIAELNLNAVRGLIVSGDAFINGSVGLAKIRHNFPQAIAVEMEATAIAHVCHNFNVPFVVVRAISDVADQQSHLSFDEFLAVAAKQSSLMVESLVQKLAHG

Row | Structure (SMILES) | inhibition [1] | half-life [2] [min] | Drug metabolism [3] [nmol/mg/h] | Drug metabolism [4] [nmol/mg/h] | Drug metabolism [5] [nmol/mg/h] | Drug metabolism [6] [nmol/mg/h] | Drug metabolism [7] [nmol/mg/h] | Drug metabolism [8] [nmol/mg/h] | Drug metabolism [9] [nmol/mg/h] | Drug metabolism [10] [nmol/mg/h] | Drug metabolism [11] [nmol/mg/h] | Time [12] [days] | half-life [13] [min] | Drug metabolism [14] [nmol/mg/h] | Time [15] [days] | Time [16] [days]
1 | Cc1ncnc2c1ncn2[C@@H]1O[C@H]([C@H](C)O)[C@@H](O)[C@H]1O | Active | 21 | < 1 | 4 | 915 | 86000 | 8400 | 1500 | 51 | 100 | 365 | >32 |  |  |  | 
2 | Cc1ncnc2c1ncn2[C@H]1C[C@H](O)[C@@H](CO)O1 |  |  | 35 | < 1 | 528000 | 593000 | 484000 | 12000 | 30 | 3900 |  |  | 14 | 40 | 22 | 22
3 | Cc1ncnc2c1ncn2[C@@H]1O[C@@H](CO)[C@@H](O)[C@H]1O |  |  |  | < 1 | 218 | 10000 | 10000 | 1400 | 36 | 180 |  |  |  |  |  | 
4 | Cc1ncnc2c1ncn2[C@@H]1O[C@H](CO)[C@@H](O)[C@H]1O |  |  | 12 |  | 96000 | 176000 | 155000 | 4000 | 290 | 4800 |  |  |  |  |  | 
5 | OC[C@H]1O[C@@H](n2cnc3c(O)ncnc32)[C@H](O)[C@@H]1O [INOSINE] |  |  | 391000 |  | 342000 |  | 154000 | 84000 |  | 2000 |  |  |  |  |  | 
6 | Nc1ncnc2c1ncn2[C@@H]1O[C@H](CO)[C@@H](O)[C@H]1O [ADENOSINE] |  |  |  | 596 |  |  | 501000 | 57000 | 2100 | 2100 |  |  |  |  |  | 
